≈ marks a conversion by molar mass, not a printed value. Calls of active or inactive are those of the source. The calls are words filed in the database; no cut-off is given here.
Experiments:
DU-145 [1] = test: Antiproliferative activity against human DU145 cells after 96 hrs; format: functional, cell-based; conditions: DU-145, 96 h
Method in brief: (§1)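 Cytostatic growth-inhibition assay: cells were exposed to compound for 96 h. The IC50 is the concentration giving 50% inhibition of cell growth. Compounds were dissolved in DMSO, and the top concentration was capped by the final DMSO level in the mixture. Compounds showing no inhibition up to the highest concentration tested were scored not active.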

[2] = Antiproliferative activity against human MIA PaCa cells after 96 hrs; format: functional, cell-based; method in brief: as §1
HT-29 [3] = test: Antiproliferative activity against human HT29 cells after 96 hrs; format: functional, cell-based; conditions: HT-29, 96 h; method in brief: as §1
DU-145 [4] = test: Antiproliferative activity against human DU145 cells at 2 uM after 96 hrs; format: functional, cell-based; method in brief: as §1
HT-29 [5] = test: Antiproliferative activity against human HT29 cells at 2 uM after 96 hrs; format: functional, cell-based; method in brief: as §1
P388 = test: Cytotoxicity against mouse P388 cells; format: functional; conditions: read-out: ED50 (the source's name)
KB = test: Cytotoxicity against human KB cells; format: functional; conditions: read-out: ED50 (the source's name)
PaCa = test: Antiproliferative activity against human MIA PaCa cells at 2 uM after 96 hrs; format: functional, cell-based; method in brief: as §1

Row | Compound | IC50 (DU-145 [1]) [µM] | IC50 [2] [µM] | IC50 (HT-29 [3]) [µM] | Activity (DU-145 [4]) | Activity (HT-29 [5]) | EC50 (P388) [µg/mL] | EC50 (KB) [µg/mL] | Activity (PaCa)
1 | CCc1c2c(nc3ccc(O)cc13)-c1cc3c(c(=O)n1C2)COC(=O)[C@]3(O)CC [7-ETHYL-10-HYDROXYCAMPTOTHECIN] | 0.004 | 0.006 | 0.012 |  |  |  |  | 
2 | CCc1c2c(nc3ccc(C)cc13)-c1cc3c(C(=O)OC)cccc3c(=O)n1C2 |  | 1.81 |  | inactive | inactive |  |  | 
3 | O=c1c2cccc(CO)c2cc2n1Cc1cc3cc(Cl)ccc3nc1-2 |  | 1.7 |  | inactive | inactive |  |  | 
4 | O=c1c2cccc(CO)c2cc2n1Cc1cc3ccccc3nc1-2 |  | 1.01 |  | inactive | inactive | 1.32 (≈ 4.2 µM) | 0.61 (≈ 1.94 µM) | 
5 | CCc1c2c(nc3ccc(Cl)cc13)-c1cc3c(C(=O)OC)cccc3c(=O)n1C2 |  | 1.5 |  | inactive | inactive |  |  | 
6 | CCc1c2c(nc3ccc(OC)cc13)-c1cc3c(CO)cccc3c(=O)n1C2 | 1.81 | 0.81 |  |  | inactive |  |  | 
7 | CCc1c2c(nc3ccc(OC)cc13)-c1cc3c(C(=O)OC)cccc3c(=O)n1C2 |  |  |  | inactive | inactive |  |  | inactive
8 | CCc1c2c(nc3ccc(Cl)cc13)-c1cc3c(CO)cccc3c(=O)n1C2 | 1.69 | 0.81 |  |  | inactive |  |  | 
9 | COC(=O)c1cccc2c(=O)n3c(cc12)-c1nc2ccccc2cc1C3 |  | 1.01 |  | inactive | inactive |  |  | 
10 | CCc1c2c(nc3cc4c(cc13)OCCO4)-c1cc3c(C(=O)OC)cccc3c(=O)n1C2 |  | 1.4 |  | inactive | inactive |  |  | 
11 | CCc1c2c(nc3ccc(C)cc13)-c1cc3c(CO)cccc3c(=O)n1C2 |  | 1.14 |  | inactive | inactive |  |  | 
12 | COC(=O)c1cccc2c(=O)n3c(cc12)-c1nc2ccc(C)cc2c(CCl)c1C3 |  | 1.35 |  | inactive | inactive |  |  | 
13 | COC(=O)c1cccc2c(=O)n3c(cc12)-c1nc2ccc(OC)cc2c(C)c1C3 |  | 1.99 |  | inactive | inactive |  |  | 

— ChEMBL document CHEMBL1143250, “Synthesis and bioevaluation of 22-hydroxyacuminatine analogs” (Bioorg Med Chem Lett, 2008)
